Activity calls are given as the source filed them. No cut-off for these calls is given here.
Legend:
Leishmania donovani = assay: Antileishmanial activity against Leishmania donovani infected in hamster; type: functional, organism-based
Plasmodium berghei [1] = assay: Antimalarial activity against blood schizont stage of Plasmodium berghei infected in mouse assessed as mean survival time at 20 mg/kg (reference value: 6.2 +/- 0.5 days); type: functional
Plasmodium berghei [2] = assay: Antimalarial activity against blood schizont stage of Plasmodium berghei infected in mouse assessed as mean survival time at 80 mg/kg (reference value: 6.2 +/- 0.5 days); type: functional
Plasmodium berghei [3] = assay: Antimalarial activity against blood schizont stage of Plasmodium berghei infected in mouse assessed as mean survival time at 320 mg/kg (reference value: 6.2 +/- 0.5 days); type: functional
Plasmodium cynomolgi [4] = assay: Antimalarial activity against Plasmodium cynomolgi infected in rhesus monkey assessed as time duration between end of treatment and relapse at 1 mg/kg administered via stomach tube once daily for 7 days with 2.5 mg of base/kg of chloroquine1; type: functional
Plasmodium cynomolgi [5] = assay: Antimalarial activity against Plasmodium cynomolgi infected in rhesus monkey assessed as time duration between end of treatment and relapse at 0.5 mg/kg administered via stomach tube once daily for 7 days with 2.5 mg of base/kg of chloroquine1; type: functional
Plasmodium cynomolgi [6] = assay: Antimalarial activity against Plasmodium cynomolgi infected in rhesus monkey assessed as infection cure at 0.5 mg/kg administered via stomach tube once daily for 7 days with 2.5 mg of base/kg of chloroquine; type: functional, organism-based; design: dose 0.5 mg/kg
Plasmodium cynomolgi [7] = assay: Antimalarial activity against Plasmodium cynomolgi infected in rhesus monkey assessed as infection cure at 1 mg/kg administered via stomach tube once daily for 7 days with 2.5 mg of base/kg of chloroquine; type: functional, organism-based; design: dose 1 mg/kg
[8] = test system: Plasmodium berghei yoelii; assay: Antimalarial activity against sporozoite stage of Plasmodium berghei yoelii infected in mouse assessed as survival at 2.5 mg/kg, po after 30 days; type: functional, organism-based; design: dose 2.5 mg/kg
Outline: (§1)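 Mice infected with P. berghei yoelii (sporozoite challenge) were dosed on the day of challenge, in groups of five, either orally or subcutaneously at several dose levels. Compound was dissolved or suspended in 0.5% hydroxyethylcellulose–0.1% Tween 80. Prophylactic activity was read as survival of treated mice to 30 days, reported as cures per number treated, with toxic deaths noted.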

[9] = test system: Plasmodium berghei yoelii; assay: Antimalarial activity against sporozoite stage of Plasmodium berghei yoelii infected in mouse assessed as survival at 10 mg/kg, sc after 30 days; type: functional, organism-based; design: dose 10 mg/kg; outline: as §1
Plasmodium berghei [10] = assay: Antimalarial activity against blood schizont stage of Plasmodium berghei infected in mouse assessed as mean survival time at 40 mg/kg (reference value: 6.2 +/- 0.5 days); type: functional
[11] = test system: Plasmodium berghei yoelii; assay: Antimalarial activity against sporozoite stage of Plasmodium berghei yoelii infected in mouse assessed as survival at 2.5 mg/kg, sc after 30 days; type: functional, organism-based; design: dose 2.5 mg/kg; outline: as §1
Plasmodium berghei [12] = assay: Antimalarial activity against blood schizont stage of Plasmodium berghei infected in mouse assessed as mean survival time at 160 mg/kg (reference value: 6.2 +/- 0.5 days); type: functional
Plasmodium berghei [13] = assay: Antimalarial activity against blood schizont stage of Plasmodium berghei infected in mouse assessed as mean survival time at 640 mg/kg (reference value: 6.2 +/- 0.5 days); type: functional
Mus musculus [14] = assay: Toxicity in mouse infected with Plasmodium berghei assessed as death at 640 mg/kg after 2 to 5 days; type: organism-based; design: dose 640 mg/kg; conditions: in vivo
Mus musculus [15] = assay: Toxicity in mouse infected with Plasmodium berghei assessed as death at 320 mg/kg after 2 to 5 days; type: organism-based; design: dose 320 mg/kg; conditions: in vivo
[16] = test system: Plasmodium berghei yoelii; assay: Antimalarial activity against sporozoite stage of Plasmodium berghei yoelii infected in mouse assessed as survival at 10 mg/kg, po after 30 days; type: functional, organism-based; design: dose 10 mg/kg; outline: as §1
[17] = test system: Plasmodium berghei yoelii; assay: Antimalarial activity against sporozoite stage of Plasmodium berghei yoelii infected in mouse assessed as survival at 160 mg/kg, sc after 30 days; type: functional, organism-based; design: dose 160 mg/kg; outline: as §1
Plasmodium cynomolgi [18] = assay: Antimalarial activity against Plasmodium cynomolgi infected in rhesus monkey assessed as infection cure at 0.25 mg/kg administered via stomach tube once daily for 7 days with 2.5 mg of base/kg of chloroquine; type: functional, organism-based; design: dose 0.25 mg/kg
Plasmodium cynomolgi [19] = assay: Antimalarial activity against Plasmodium cynomolgi infected in rhesus monkey assessed as time duration between end of treatment and relapse at 0.25 mg/kg administered via stomach tube once daily for 7 days with 2.5 mg of base/kg of chloroquine1; type: functional, organism-based; design: dose 0.25 mg/kg

For `Br.COc1cc(NC(C)CCCN)c2nccc(/C=C/CC3CCCCC3)c2c1` (stereo unspecified), the Activity (Leishmania donovani) was “inactive”, the MSD (Plasmodium berghei [1]) was 0.4 days and the MSD (Plasmodium berghei [2]) was 0.9 days. The MSD (Plasmodium berghei [3]) was -0.4 days.

For `CCCCc1ccnc2c(NC(C)CCCN)cc(OC)cc12.O=C(O)/C=C/C(=O)O` (stereo unspecified), the Time (Plasmodium cynomolgi [4]) was 22 days, the Time (Plasmodium cynomolgi [5]) was 5 days and the Activity (Plasmodium cynomolgi [6]) was “inactive”. The Activity (Leishmania donovani) was “inactive”, the Activity (Plasmodium cynomolgi [7]) was “inactive” and the Activity [8] was “inactive”. For the same compound, the Activity [9] was “inactive”.

With `CCC(C)Cc1ccnc2c(NC(C)CCCN)cc(OC)cc12.O=C(O)/C=C/C(=O)O` (stereo unspecified) the Time (Plasmodium cynomolgi [4]) was 9 days, the Time (Plasmodium cynomolgi [5]) was 7 days and the Activity (Plasmodium cynomolgi [6]) was “inactive”. The Activity (Leishmania donovani) was “inactive” and the Activity (Plasmodium cynomolgi [7]) was “inactive”.

`COc1cc(NC(C)CCCN)c2nccc(CCCC3CCCCC3)c2c1.O=C(O)/C=C/C(=O)O` (stereo unspecified) was tested, and the Time (Plasmodium cynomolgi [4]) was 8 days, the Time (Plasmodium cynomolgi [5]) was 6 days and the Activity (Plasmodium cynomolgi [6]) was “inactive”. The Activity (Leishmania donovani) was “inactive”, the MSD (Plasmodium berghei [1]) was 0.3 days and the Activity (Plasmodium cynomolgi [7]) was “inactive”. It also gave an MSD (Plasmodium berghei [2]) of 0.4 days and an MSD (Plasmodium berghei [3]) of 0.9 days.

In the case of `CC/C=C/c1ccnc2c(NC(C)CCCN)cc(OC)cc12.O=C(O)/C=C/C(=O)O` (stereo unspecified), the Time (Plasmodium cynomolgi [4]) is reported as 10 days, the Time (Plasmodium cynomolgi [5]) is reported as 6 days and the Activity (Plasmodium cynomolgi [6]) is reported as “inactive”. For the same compound, the Activity (Leishmania donovani) was “inactive”, the MSD (Plasmodium berghei [10]) was 5.1 days and the MSD (Plasmodium berghei [1]) was 3.1 days. The Activity (Plasmodium cynomolgi [7]) was “inactive”, the Activity [8] was “inactive” and the Activity [11] was “inactive”. For the same compound, the MSD (Plasmodium berghei [2]) was 6.5 days, the MSD (Plasmodium berghei [12]) was 7.5 days and the MSD (Plasmodium berghei [3]) was 9.5 days. For the same compound, the MSD (Plasmodium berghei [13]) was 10.3 days.

With `COc1cc(NC(C)CCCN)c2ncccc2c1` (stereo unspecified) [PRIMAQUINE] the Activity (Mus musculus [14]) was “Toxic”, the MSD (Plasmodium berghei [10]) was 5 days and the MSD (Plasmodium berghei [1]) was 4 days. The MSD (Plasmodium berghei [2]) was 9.4 days and the Activity (Mus musculus [15]) was “Toxic”.

For `COc1cc(NC(C)CCCN)c2nccc(/C=C/C3CCCCC3)c2c1` (stereo unspecified), the Activity (Leishmania donovani) was “inactive”, the Activity [16] was “inactive” and the Activity [17] was “inactive”. For the same compound, the Activity [9] was “inactive”.

In the case of `C/C=C\c1ccnc2c(NC(C)CCCN)cc(OC)cc12.O=C(O)/C=C/C(=O)O` (mixture of isomers), the Time (Plasmodium cynomolgi [4]) is reported as 6 days, the Time (Plasmodium cynomolgi [5]) is reported as 6 days and the Activity (Plasmodium cynomolgi [6]) is reported as “inactive”. The Activity (Plasmodium cynomolgi [18]) was “inactive”, the Activity (Leishmania donovani) was “inactive” and the Activity (Plasmodium cynomolgi [7]) was “inactive”. For the same compound, the Activity (Plasmodium cynomolgi [19]) was “inactive” and the Activity [8] was “inactive”.

For `COc1cc(NC(C)CCCN)c2nccc(CCC3CCCCC3)c2c1.O=C(O)/C=C/C(=O)O` (stereo unspecified), the Activity (Leishmania donovani) was “inactive”, the MSD (Plasmodium berghei [10]) was 0.3 days and the MSD (Plasmodium berghei [12]) was 0.3 days. For the same compound, the MSD (Plasmodium berghei [13]) was 0.5 days.

`CCCc1ccnc2c(NC(C)CCCN)cc(OC)cc12.O=C(O)/C=C/C(=O)O` (stereo unspecified) was tested, and the Time (Plasmodium cynomolgi [4]) was 23 days, the Time (Plasmodium cynomolgi [5]) was 7 days and the Activity (Plasmodium cynomolgi [6]) was “inactive”. For the same compound, the Activity (Leishmania donovani) was “inactive” and the Activity (Plasmodium cynomolgi [7]) was “inactive”.

With `COc1cc(NC(C)CCCN)c2nccc(CC3CCCCC3)c2c1.O=C(O)/C=C/C(=O)O` (stereo unspecified) the Time (Plasmodium cynomolgi [4]) was 7 days, the Time (Plasmodium cynomolgi [5]) was 6 days and the Activity (Plasmodium cynomolgi [6]) was “inactive”. For the same compound, the Activity (Leishmania donovani) was “inactive” and the Activity (Plasmodium cynomolgi [7]) was “inactive”.

In the case of `COc1cc(NC(C)CCCN)c2nccc(C=C(C)C)c2c1` (stereo unspecified), the Activity (Leishmania donovani) is reported as “inactive”.

`CC/C(C)=C\c1ccnc2c(NC(C)CCCN)cc(OC)cc12` (stereo unspecified) was tested, and the Activity (Leishmania donovani) was “inactive”.

`C/C=C/c1ccnc2c(NC(C)CCCN)cc(OC)cc12.O=C(O)/C=C/C(=O)O` (stereo unspecified) was tested, and the Time (Plasmodium cynomolgi [4]) was 18 days, the Time (Plasmodium cynomolgi [5]) was 8 days and the Activity (Plasmodium cynomolgi [6]) was “inactive”. For the same compound, the Activity (Leishmania donovani) was “inactive”, the Activity (Plasmodium cynomolgi [7]) was “inactive” and the Activity [9] was “inactive”.
